# Data published in ChEMBL document CHEMBL1938388, “Design, synthesis and biological evaluation of new naphtalene diimides bearing isothiocyanate functionality” (Eur J Med Chem, 2012).
# Active and inactive are the calls of the source. The calls are words filed in the database; no cut-off is given here.
# Columns and labels:
# Jurkat [1] = experiment: Induction of apoptosis in human Jurkat T cells assessed as increase in phosphatidylserine level at 2 uM after 24 hrs by flow cytometric analysis; format: functional, cell-based
# Summary of the method: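 Jurkat T leukemia cells were exposed for 24 h. Aliquots of 2 × 10^4 cells were then stained with Guava Nexin Reagent, which contains Annexin V-PE for phosphatidylserine exposure and 7-AAD for membrane-permeable, necrotic cells. Staining ran 20 min at room temperature in the dark, followed by flow cytometry. Data are mean ± SEM of at least three independent experiments. Friedman test, Dunn's post test.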
# Jurkat [2] = experiment: Cytotoxicity against human Jurkat T cells assessed as necrotic cells at 1 uM after 72 hrs by flow cytometric analysis; format: functional
# Summary of the method: (§1)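 After 72 h exposure of Jurkat cells, 2 × 10^4 cells were stained with an Annexin V-PE/7-AAD cocktail for 20 min at room temperature in the dark. Necrotic cells were scored by flow cytometry.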
# Jurkat [3] = experiment: Induction of apoptosis in human Jurkat T cells assessed as increase in necrotic cells at 4 uM after 24 hrs by 7-AA staining-based flow cytometric analysis; format: functional, cell-based
# Jurkat [4] = experiment: Induction of apoptosis in human Jurkat T cells assessed as decrease in membrane potential at 0.75 uM after 24 hrs by JC-1 staining-based flow cytometric analysis; format: functional; parameters: scale not given: the % may be the effect or the level left
# Jurkat [5] = experiment: Cell cycle arrest in human Jurkat T cells assessed as accumulation at S phase at 0.5 to 1 uM after 24 hrs by flow cytometric analysis (reference value: 20%); format: functional
# Summary of the method: (§2)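 Jurkat cells exposed 24 h to a range of concentrations, fixed in ice-cold ethanol, stained with propidium iodide-containing cell cycle reagent for 30 min at room temperature in the dark; G1, S and G2/M fractions from flow cytometry. Mean ± SEM of four independent experiments.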
# Jurkat [6] = experiment: Cell cycle arrest in human Jurkat T cells assessed as accumulation at G2/M phase at 0.5 to 1 uM after 24 hrs by flow cytometric analysis; format: functional, cell-based; summary of the method: as §2
# Jurkat [7] = experiment: Cytotoxicity against human Jurkat T cells assessed as necrotic cells at 0.1 to 16 uM after 72 hrs by flow cytometric analysis; format: functional, cell-based; summary of the method: as §1
# Jurkat [8] = experiment: Induction of apoptosis in human Jurkat T cells assessed as decrease in membrane potential at 1 uM after 24 hrs by JC-1 staining-based flow cytometric analysis; format: functional; parameters: scale not given: the % may be the effect or the level left
# Jurkat [9] = experiment: Induction of apoptosis in human Jurkat T cells assessed as caspase 8 activation after 24 hrs by FAM-LETD-FMK staining-based flow cytometric analysis
# Jurkat [10] = experiment: Cell cycle arrest in human Jurkat T cells assessed as accumulation at G1 phase at 0.5 to 1 uM after 24 hrs by flow cytometric analysis (reference value: 63%); format: functional; summary of the method: as §2
# Jurkat [11] = experiment: Induction of apoptosis in human Jurkat T cells assessed as decrease in membrane potential at 0.5 to 2 uM after 24 hrs by JC-1 staining-based flow cytometric analysis; format: functional, cell-based
# Jurkat [12] = experiment: Growth inhibition in human Jurkat T cells assessed as suppression into cell cycle progression at 4 uM after 24 hrs by flow cytometric analysis; format: functional; settings: read-out: GI
# Summary of the method: (§3)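 Jurkat cells were treated 24 h at graded concentrations, and cell growth inhibition was measured by flow cytometry. Mean ± SEM of at least three independent experiments.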
# Jurkat [13] = experiment: Growth inhibition in human Jurkat T cells assessed as suppression into cell cycle progression at 2 uM after 24 hrs by flow cytometric analysis; format: functional; summary of the method: as §3
# Jurkat [14] = experiment: Cytotoxicity against human Jurkat T cells assessed as decrease in cell viability after 24 hrs by flow cytometric analysis; format: functional, cell-based
# Summary of the method: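 Jurkat cultures kept in exponential growth (split every third day to 1 × 10^5 cells/ml) were treated for one cell cycle (24 h) at graded concentrations. Viability was read right after treatment by flow cytometry after 5 min propidium iodide-based stain at room temperature. IC50 was interpolated from the dose-response curve; ≥3 independent experiments, mean ± SEM.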
# Jurkat [15] = experiment: Induction of apoptosis in human Jurkat T cells assessed as increase in phosphatidylserine level after 24 hrs by flow cytometric analysis; format: functional, cell-based
# Jurkat [16] = experiment: Growth inhibition in human Jurkat T cells assessed as suppression into cell cycle progression at 8 uM after 24 hrs by flow cytometric analysis; format: functional; settings: read-out: GI; summary of the method: as §3
# Jurkat [17] = experiment: Induction of apoptosis in human Jurkat T cells assessed as decrease in membrane potential at 2 uM after 24 hrs by JC-1 staining-based flow cytometric analysis; format: functional; parameters: scale not given: the % may be the effect or the level left
# Jurkat [18] = experiment: Induction of apoptosis in human Jurkat T cells assessed as caspase 8 activation at 0.5 to 2 uM after 24 hrs by FAM-LETD-FMK staining-based flow cytometric analysis
# Jurkat [19] = experiment: Induction of apoptosis in human Jurkat T cells assessed as increase in phosphatidylserine level at 0.5 to 4 uM after 24 hrs by flow cytometric analysis; format: functional, cell-based
# Jurkat [20] = experiment: Ratio IC50 for sulforaphane to compound for human Jurkat T cells; format: functional
# Jurkat [21] = experiment: Induction of apoptosis in human Jurkat T cells assessed as decrease in membrane potential after 24 hrs by JC-1 staining-based flow cytometric analysis; format: functional, cell-based
# Jurkat [22] = experiment: Induction of apoptosis in human Jurkat T cells assessed as decrease in membrane potential at 0.5 uM after 24 hrs by JC-1 staining-based flow cytometric analysis; format: functional; parameters: scale not given: the % may be the effect or the level left
# Jurkat [23] = experiment: Cell cycle arrest in human Jurkat T cells assessed as accumulation at G2/M phase at 0.25 to 0.5 uM after 24 hrs by flow cytometric analysis (reference value: 29%); format: functional; summary of the method: as §2
# Jurkat [24] = experiment: Induction of apoptosis in human Jurkat T cells assessed as caspase 8 activation at 0.25 to 0.75 uM after 24 hrs by FAM-LETD-FMK staining-based flow cytometric analysis
# Jurkat [25] = experiment: Cell cycle arrest in human Jurkat T cells assessed as accumulation at S phase at 0.25 to 0.5 uM after 24 hrs by flow cytometric analysis (reference value: 21%); format: functional; summary of the method: as §2
# Jurkat [26] = experiment: Induction of apoptosis in human Jurkat T cells assessed as increase in necrotic cells at 1 uM after 24 hrs by 7-AA staining-based flow cytometric analysis; format: functional, cell-based
# Jurkat [27] = experiment: Induction of apoptosis in human Jurkat T cells assessed as increase in phosphatidylserine level at 0.25 to 1 uM after 24 hrs by flow cytometric analysis; format: functional, cell-based
# Jurkat [28] = experiment: Induction of apoptosis in human Jurkat T cells assessed as increase in apoptotic cells at 0.75 uM after 24 hrs by 7-AA staining-based flow cytometric analysis relative to sulforaphane
# Jurkat [29] = experiment: Induction of apoptosis in human Jurkat T cells assessed as decrease in membrane potential at 0.25 to 0.75 uM after 24 hrs by JC-1 staining-based flow cytometric analysis; format: functional, cell-based
# Jurkat [30] = experiment: Growth inhibition in human Jurkat T cells assessed as suppression into cell cycle progression at 1 uM after 24 hrs by flow cytometric analysis; format: functional; settings: read-out: GI; summary of the method: as §3
# Jurkat [31] = experiment: Growth inhibition in human Jurkat T cells assessed as suppression into cell cycle progression at 0.75 uM after 24 hrs by flow cytometric analysis; format: functional; settings: read-out: GI; summary of the method: as §3
# Jurkat [32] = experiment: Cell cycle arrest in human Jurkat T cells assessed as accumulation at G1 phase at 0.25 to 0.5 uM after 24 hrs by flow cytometric analysis (reference value: 56%); format: functional; summary of the method: as §2
# Jurkat [33] = experiment: Induction of apoptosis in human Jurkat T cells assessed as increase in necrotic cells at 1.5 uM after 24 hrs by 7-AA staining-based flow cytometric analysis; format: functional, cell-based
# Jurkat [34] = experiment: Induction of apoptosis in human Jurkat T cells assessed as caspase 8 activation at 0.25 to 1 uM after 24 hrs by FAM-LETD-FMK staining-based flow cytometric analysis
# Jurkat [35] = experiment: Induction of apoptosis in human Jurkat T cells assessed as increase in phosphatidylserine level at 0.25 to 1.5 uM after 24 hrs by flow cytometric analysis; format: functional, cell-based
# Jurkat [36] = experiment: Growth inhibition in human Jurkat T cells assessed as suppression into cell cycle progression at 3 uM after 24 hrs by flow cytometric analysis; format: functional; settings: read-out: GI; summary of the method: as §3
# Jurkat [37] = experiment: Growth inhibition in human Jurkat T cells assessed as suppression into cell cycle progression at 1.5 uM after 24 hrs by flow cytometric analysis; format: functional; settings: read-out: GI; summary of the method: as §3
# Jurkat [38] = experiment: Cell cycle arrest in human Jurkat T cells assessed as accumulation at G1 phase at 0.25 to 0.5 uM after 24 hrs by flow cytometric analysis (reference value: 58%); format: functional; summary of the method: as §2
# Jurkat [39] = experiment: Cell cycle arrest in human Jurkat T cells assessed as accumulation at S phase at 0.25 to 0.5 uM after 24 hrs by flow cytometric analysis; format: functional, cell-based; summary of the method: as §2
# Jurkat [40] = experiment: Cell cycle arrest in human Jurkat T cells assessed as accumulation at G2/M phase at 0.25 to 0.5 uM after 24 hrs by flow cytometric analysis; format: functional, cell-based; summary of the method: as §2
# Jurkat [41] = experiment: Induction of apoptosis in human Jurkat T cells assessed as decrease in membrane potential at 0.25 to 1 uM after 24 hrs by JC-1 staining-based flow cytometric analysis; format: functional, cell-based
SMILES,Activity (Jurkat [2]) [%],Activity (Jurkat [4]) [%],Activity (Jurkat [7]),Activity (Jurkat [9]),Activity (Jurkat [14]),IC50 (Jurkat [14]) [nM],Activity (Jurkat [15]),Activity (Jurkat [17]) [%],Ratio IC50 (Jurkat [20]),Activity (Jurkat [21]),Activity (Jurkat [22]) [%],inhibition of growth at 1 µM (Jurkat [30]) [%],other results
CC[C@@]1(O)C(=O)OCc2c1cc1n(c2=O)Cc2cc3ccccc3nc2-1,–,–,–,–,–,–,–,–,–,–,–,–,Activity (Jurkat [1]): Active
CN(C)CCN1C(=O)c2ccc3c4c(ccc(c24)C1=O)C(=O)N(CCN=C=S)C3=O,100,100,Active,Dose-dependent effect,Dose-dependent effect,1910,Dose-dependent effect,100,8,Dose-dependent effect,–,–,Activity (Jurkat [3]): Active; Activity (Jurkat [5]): 15%; Activity (Jurkat [6]): inactive; Activity (Jurkat [8]): 53%; Activity (Jurkat [10]): 68%; Activity (Jurkat [11]): Active; inhibition of growth at 4 µM (Jurkat [12]): 40%; inhibition of growth at 2 µM (Jurkat [13]; read-out: GI): 30%; inhibition of growth at 8 µM (Jurkat [16]): 90%; Activity (Jurkat [18]): 56%; Activity (Jurkat [19]): Active
O=C1c2ccc3c4c(ccc(c24)C(=O)N1CCCN=C=S)C(=O)N(CCCN=C=S)C3=O,100,100,Active,Dose-dependent effect,Dose-dependent effect,430,Dose-dependent effect,100,35,Dose-dependent effect,47.1,65,Activity (Jurkat [23]): 22%; Activity (Jurkat [24]): 68%; Activity (Jurkat [25]): 13%; Activity (Jurkat [26]): Active; Activity (Jurkat [27]): Active; growth inhibition (GI) (Jurkat [13]): Active; fold change (FC) (Jurkat [28]): 40; Activity (Jurkat [29]): Active; inhibition of growth at 0.75 µM (Jurkat [31]): 30%; Activity (Jurkat [32]): 68%
C[S+]([O-])CCCCN=C=S (stereo unspecified) [SULFORAPHANE],–,–,–,–,–,15000,–,–,–,–,–,–,–
O=C1c2ccc3c4c(ccc(c24)C(=O)N1CCN=C=S)C(=O)N(CCN=C=S)C3=O,100,100,Active,Dose-dependent effect,Dose-dependent effect,890,Dose-dependent effect,100,17,Dose-dependent effect,50.6,40,Activity (Jurkat [33]): Active; Activity (Jurkat [34]): 66%; Activity (Jurkat [35]): Active; inhibition of growth at 3 µM (Jurkat [36]): 94%; inhibition of growth at 1.5 µM (Jurkat [37]): 58%; Activity (Jurkat [38]): 68%; Activity (Jurkat [39]): Active; Activity (Jurkat [40]): Active; Activity (Jurkat [41]): Active
